In ChEMBL document CHEMBL1124294, “Nonsteroidal antiandrogens. Synthesis and structure-activity relationships of 3-substituted derivatives of 2-hydroxypropionanilides” (1988):
Active and inactive are the calls of the source. No cut-off for these calls is given here.

Columns and labels:
Rattus norvegicus [1] = organism: Rattus norvegicus; assay: Effective dose required to inhibit 50 percent of androgen hormone activity in intact rat; type: functional
How it was run: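 Rats dosed with vehicle 0.5% polysorbate. Killed 24 h after the last dose; seminal vesicles dissected, blotted and weighed. Percent inhibition uses a cumulative castrate control group as the 100% effect. ED50 taken from dose-response curves.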

Rattus norvegicus [2] = assay: Effect of compound on testosterone hormone level on 14-day dosing in intact rats at 25 mg/kg.; type: functional
Rattus norvegicus [3] = organism: Rattus norvegicus; assay: Agonist activity indicated by a statistically significant increase in ventral prostate gland weight compared, to control animals; NA means no statistically significant increase in ventral prostate weight compared to controls.; type: functional, organism-based
How it was run: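 Male rats castrated at 24 days of age, groups of five. Killed 24 h after the final dose. Seminal vesicles and ventral prostate dissected, cleaned and weighed. Value is ventral prostate weight in mg, compared with castrated vehicle controls for statistical significance.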

Rattus norvegicus [4] = assay: Effect of compound on testosterone hormone level on 14-day dosing in intact rats; type: functional
Rattus norvegicus [5] = assay: Effect of compound on LH level on 14-day dosing in intact rats 25 mg/kg; type: functional
Rattus norvegicus [6] = assay: Effect of compound on LH level on 14-day dosing in intact rats; type: functional
Rattus norvegicus [7] = assay: Percent inhibition of androgen hormone activity in rat at 50 mg/kg; type: functional
How it was run: (§1)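 Rats dosed with vehicle 0.5% polysorbate. Killed 24 h after the last dose; seminal vesicles dissected, blotted and weighed. […] Percent inhibition uses a cumulative castrate control group as the 100% effect. ED50 taken from dose-response curves.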

Rattus norvegicus [8] = assay: Percent inhibition of androgen hormone in rat at 50 mg/kg; type: functional; how it was run: as §1
Rattus norvegicus [9] = assay: Percent inhibition of androgen hormone in rat at 25 mg/kg; type: functional; how it was run: as §1
Rattus norvegicus [10] = assay: Effect of compound on testosterone hormone level on 14-day dosing in intact rats; No statistically significant difference from controls; type: functional, organism-based
Rattus norvegicus [11] = assay: Effect of compound on LH level on 14-day dosing in intact rats; No statistically significant difference from control; type: functional, organism-based

CC(C)C(=O)Nc1ccc([N+](=O)[O-])c(C(F)(F)F)c1 [FLUTAMIDE]
ED50 (Rattus norvegicus [1]): 2 mg/kg | Testosterone (Rattus norvegicus [2]): 7.61 ng/mL | Weight (Rattus norvegicus [3]): inactive | Testosterone (Rattus norvegicus [4]): <0.01 ng/mL | LH (Rattus norvegicus [5]): 9 ng/mL | LH (Rattus norvegicus [6]): <0.01 ng/mL

CC(O)(CSc1ccc(F)cc1)C(=O)Nc1ccc(C#N)c(C(F)(F)F)c1 (centres undefined)
ED50 (Rattus norvegicus [1]): 0.5 mg/kg | Weight (Rattus norvegicus [3]): Not significant

CC(O)(CSc1ccccc1)C(=O)Nc1ccc([N+](=O)[O-])cc1 (centres undefined)
inhibition in vivo at 50 mg/kg (Rattus norvegicus [7]): 11%

CC(O)(CS(=O)(=O)c1ccc(F)cc1)C(=O)Nc1ccc([N+](=O)[O-])c(C(F)(F)F)c1 (centres undefined)
ED50 (Rattus norvegicus [1]): 0.4 mg/kg

CC(O)(CSc1ccccc1)C(=O)Nc1ccc(Cl)c([N+](=O)[O-])c1 (centres undefined)
Weight (Rattus norvegicus [3]): Not significant | inhibition in vivo at 50 mg/kg (Rattus norvegicus [8]): 36%

CC(O)(CSc1ccccc1)C(=O)Nc1ccc(Cl)c(Cl)c1 (centres undefined)
inhibition in vivo at 25 mg/kg (Rattus norvegicus [9]): 44%

CC(O)(CS(=O)(=O)c1ccc(F)cc1)C(=O)Nc1ccc(C#N)c(C(F)(F)F)c1 (centres undefined) [BICALUTAMIDE]
Testosterone (Rattus norvegicus [10]): inactive | ED50 (Rattus norvegicus [1]): 0.5 mg/kg | Testosterone (Rattus norvegicus [2]): 3.97 ng/mL | Weight (Rattus norvegicus [3]): inactive | LH (Rattus norvegicus [11]): inactive | LH (Rattus norvegicus [5]): 1.04 ng/mL
